Source: ChEMBL document CHEMBL1124248, “Preparation and antischistosomal and antitumor activity of hycanthone and some of its congeners. Evidence for the mode of action of hycanthone” (1988)
“And” between values parts separate entries of the source, which are not always exact repeats. Equal entries are not always repeated.

How the values were obtained:
Assay type in all cases: functional
Schistosoma mansoni [1] = assay: Day 50% survival of worms in culture of HC resistant Schistosoma mansoni
Outline: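 Adult HC-resistant S. mansoni were exposed in vitro and kept in culture. The value is the day by which 50% of worms were dead. Cultures were ended at different times in different experiments. Concentrations are given in M × 10^6.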

Schistosoma mansoni [2] = assay: Day 50% survival of worms in culture of HC sensitive Schistosoma mansoni
Schistosoma mansoni [3] = assay: Incorporation of 4.5 M*10e6 [3H]uridine in hycanthone(HC) sensitive Schistosoma mansoni
Schistosoma mansoni [4] = assay: Incorporation of 0.9 M *10e6 [3H]uridine in hycanthone(HC) resistant Schistosoma mansoni
Outline: (§1)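 Adult HC-resistant S. mansoni were treated in vitro, and [3H]uridine incorporation by the worms was measured. Values are % of control. Concentrations are given in M × 10^6.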

Schistosoma mansoni [5] = assay: Incorporation of 0.9 M *10e6 [3H]uridine in hycanthone(HC) sensitive Schistosoma mansoni
Schistosoma mansoni [6] = assay: Incorporation of 4.5M*10e6 [3H]uridine in hycanthone(HC) resistant Schistosoma mansoni; outline: as §1
Mus musculus [7] = assay: In vivo antitumor activity against p-388 lymphocytic leukemia in mice at 12.5 mg/kg
Outline: (§2)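 Murine P388 lymphocytic leukemia model tested by the National Cancer Institute. Compound given once daily for 9 days; activity expressed as T/C.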

Mus musculus [8] = assay: In vivo antitumor activity against p-388 lymphocytic leukemia in mice at 1.5 mg/kg; outline: as §2
Mus musculus [9] = assay: In vivo antitumor activity against p-388 lymphocytic leukemia in mice at 3.12 mg/kg; outline: as §2
Mus musculus [10] = assay: In vivo antitumor activity against p-388 lymphocytic leukemia in mice at 6.25 mg/kg; outline: as §2
Schistosoma mansoni [11] = assay: Incorporation of 1.1 M *10e6 [3H]uridine in hycanthone(HC) resistant Schistosoma mansoni; outline: as §1
Schistosoma mansoni [12] = assay: Incorporation of 5.5 M*10e6 [3H]uridine in hycanthone(HC) sensitive Schistosoma mansoni
Schistosoma mansoni [13] = assay: Incorporation of 5.5 M*10e6 [3H]uridine in hycanthone(HC) resistant Schistosoma mansoni; outline: as §1
Schistosoma mansoni [14] = assay: Incorporation of 1.1 M *10e6 [3H]uridine in hycanthone(HC) sensitive Schistosoma mansoni
Mus musculus [15] = assay: In vivo antitumor activity against p-388 lymphocytic leukemia in mice at 1.50 mg/kg; conditions: dose 1.5 mg/kg; outline: as §2
Schistosoma mansoni [16] = assay: Incorporation of 5M*10e6 [3H]uridine in hycanthone(HC) resistant Schistosoma mansoni; outline: as §1
Schistosoma mansoni [17] = assay: Incorporation of 1 M *10e6 [3H]uridine in hycanthone(HC) sensitive Schistosoma mansoni
Schistosoma mansoni [18] = assay: Incorporation of 1 M *10e6 [3H]uridine in hycanthone(HC) resistant Schistosoma mansoni; outline: as §1
Schistosoma mansoni [19] = assay: Incorporation of 5M*10e6 [3H]uridine in hycanthone(HC) sensitive Schistosoma mansoni
Schistosoma mansoni [20] = assay: Incorporation of 6.3 M*10e6 [3H]uridine in hycanthone(HC) sensitive Schistosoma mansoni
Mus musculus [21] = assay: In vivo antitumor activity against p-388 lymphocytic leukemia in mice at 50 mg/kg; outline: as §2
Schistosoma mansoni [22] = assay: Incorporation of 1.3 [3H]uridine in hycanthone(HC) resistant Schistosoma mansoni; outline: as §1
Mus musculus [23] = assay: In vivo antitumor activity against p-388 lymphocytic leukemia in mice at 6.25 mg/kg (Duplicate value); outline: as §2
Mus musculus [24] = assay: In vivo antitumor activity against p-388 lymphocytic leukemia in mice at 25 mg/kg (Duplicate value); outline: as §2
Schistosoma mansoni [25] = assay: Incorporation of 1.3 M *10e6 [3H]uridine in hycanthone(HC) sensitive Schistosoma mansoni
Mus musculus [26] = assay: In vivo antitumor activity against p-388 lymphocytic leukemia in mice at 12.5 mg/kg (Duplicate value); outline: as §2

CCN(CC)CCNc1ccc(COC(=O)c2cc([N+](=O)[O-])cc([N+](=O)[O-])c2)c2sc3ccccc3c(=O)c12
Effect (Schistosoma mansoni [1]): >17 days
Effect (Schistosoma mansoni [2]): 7 days
Control (Schistosoma mansoni [3]): 0%
Control (Schistosoma mansoni [4]): 95%
Control (Schistosoma mansoni [5]): 50%
Control (Schistosoma mansoni [6]): 105%

CNC(=O)OCc1ccc(NCCN(C)C)c2c(=O)c3cc(O)ccc3sc12
T/C (Mus musculus [7]): 112
T/C (Mus musculus [8]): 134
T/C (Mus musculus [9]): 130
T/C (Mus musculus [10]): 127

CCCNC(=O)OCc1ccc(NCCN(CC)CC)c2c(=O)c3ccccc3sc12
Control (Schistosoma mansoni [11]): 100%
Effect (Schistosoma mansoni [2]): >12 days and 10 days
Control (Schistosoma mansoni [12]): 22%
Control (Schistosoma mansoni [13]): 56%
Control (Schistosoma mansoni [14]): 40%
T/C (Mus musculus [9]): 117%
T/C (Mus musculus [15]): 99%
T/C (Mus musculus [10]): 134%

CCN(CC)CCNc1ccc(COC(=O)Nc2ccccc2)c2sc3ccccc3c(=O)c12
Effect (Schistosoma mansoni [1]): 12 days
Effect (Schistosoma mansoni [2]): 8 days
Control (Schistosoma mansoni [16]): 32%
Control (Schistosoma mansoni [17]): 18%
T/C (Mus musculus [10]): 111%
Control (Schistosoma mansoni [18]): 33%
Control (Schistosoma mansoni [19]): 7%

CCN(CC)CCNc1ccc(COC(C)=O)c2sc3ccccc3c(=O)c12
Control (Schistosoma mansoni [20]): 4%
Effect (Schistosoma mansoni [1]): >15 days and 7 days
Effect (Schistosoma mansoni [2]): 7 days
T/C (Mus musculus [21]): 118%
Control (Schistosoma mansoni [22]): 19%
T/C (Mus musculus [23]): 123%
T/C (Mus musculus [24]): 125%
Control (Schistosoma mansoni [25]): 13%
T/C (Mus musculus [26]): 129%
